CHOP UPR activ = apoptotic UPR (CHOP) activation; CHO-CHOP luciferase reporter, luminescence; percent of tunicamycin response over DMSO baseline; hit rate 0.34% among 330,000; activation, % at 10 µM;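 active = at 10 µM dose, activation of 40% or more, normalized to positive control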
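Material: CHO-CHOP cells, stable luciferase reporter of PERK-eIF2a-CHOP signalling; quantity: 500 reporter cells seeded per well; buffer or medium: F12 medium containing 10% fetal bovine serum; compound: one dose, 10 µM in 0.5% DMSO; incubation: 6 h compound treatment, 37 °C; measured by: Steady-Glo luciferase luminescence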
T cruzi repl = blocks replication of Trypanosoma cruzi; T. cruzi beta-gal in NIH3T3, luminescence, 90 h; inhibition, % (concentration not given with the values); hit rate 1.4% among 300,000;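 active = mean inhibition across valid replicates above about 55%, limit read from the data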;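 note: signal also drops with host cell toxicity which is not excluded here; higher percent means less beta-gal luminescence so fewer parasites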
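System: NIH/3T3 fibroblasts plus reporter T. cruzi. Medium: DMEM plus 2% FBS. Probe or stimulus: 5000 reporter trypomastigotes per well. Compound: single 50 nL compound addition per well in DMSO. Incubation: co-culture of at least 90 h after 3 h attachment. Detection: GalScreen β-gal luminescence, detergent lysis, 60 min. Evaluation: parasite load inhibition, %.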
CHOP inhibitor = CHOP inhibition in unfolded protein response. CHO-K1 CHOP-promoter luciferase, tunicamycin-induced, 15-18 h. inhibition, % at 10 µM. hit rate 3.8% among 220,000. AID 2732;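 active = compounds that reduced the stress-induced luciferase reporter signal by more than about 70% of percent inhibition, limit read from the data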
Dynein transport = dynein cargo transport inhibition; hit rate 0.47% among 220,000; z-score, hits read low; AID 1381; 3617.4 mouse cells, GR-EGFP nuclear translocation imaging; test concentration mostly 20 µM; stimulated with dexamethasone, 1 µM; hits give low values;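 active = plate z-score of nuclear minus cytoplasmic receptor signal below a set negative limit, without overly bright fluorescence or cell loss, cut at about -3.5 in these data, passing the limit was not always enough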;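 note: z-score of nuclear minus cytoplasmic ring GR-EGFP intensity difference per well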
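Buffer or medium – tet-free medium with charcoal-stripped serum · Signal – automated 10x imaging of fixed Hoechst-stained cells · Also added – dexamethasone agonist, 1.0 µM final, for 30 min · Incubation – induction 48 h, compound 1 h, agonist 30 min · Read-out – GR-EGFP nuclear translocation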
XBP1 UPR activ = activators of adaptive arm of unfolded protein response (XBP1); CHO-XBP1 luciferase reporter, IRE1-XBP1 UPR activation, luminescence; percent of tunicamycin response, DMSO as zero; activation, % at 20 µM; hit rate 0.33% among 330,000; AID 463104;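 active = versus positive control, 20 µM dose yields 30% or more activation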
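assay system = CHO-XBP1 luciferase reporter cells | amount = 1000 cells/well | buffer or medium = F12 plus 10% FBS | compound dosing = single point, 20 µM final compound, 1% DMSO | incubation = 16-18 h cell attachment at 37 °C, then 6 h compound exposure | detection = Steady-Glo luminescence read | controls = tunicamycin 10 µg/mL and vehicle-only wells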
L major viab = reduces viability of Leishmania major promastigotes; resazurin fluorescence viability; AID 1063; hit rate 9% among 200,000; inhibition, % at 10 µM; in the data active = inhibition above about 50%;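 note: promastigotes grown with compound for 44 hours at 28 °C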
A number is an active result; i = inactive; nt = no result shown. The sample as a whole holds a higher share of hits than the screen did.

SMILES	CHOP UPR activ	T cruzi repl	CHOP inhibitor	Dynein transport	XBP1 UPR activ	L major viab
N#CC1=C(N)Nc2ncnn2C1c1ccccc1 (stereo unspecified)	i	i	i	i	i	57
C/C(CCc1oc2ccc(Cl)cc2c1-c1ccc(C)o1)=N\O	i	i	74.8	i	i	i
Cc1ccc([N+](=O)[O-])cc1N=Nc1c(C)[nH]n(C(N)=S)c1=O	i	i	nt	nt	i	nt
CC(=O)NCCOc1nc(N2CCCCC2)nc(N2CCCCC2)n1	i	i	i	i	i	96
CCC1CCC(NC(=O)Nc2cccc(OC)c2)CC1 (stereo unspecified)	i	i	i	i	i	i
CCc1ccc(/C=N/n2c(C)cc(C)c(C#N)c2=O)cc1	i	i	i	i	i	i
C/C(=N\NC(=O)c1cc(-c2ccncc2)nc2ccccc12)c1ccc(N2CCOCC2)cc1	i	i	i	i	i	97
Cc1ccc(NC(=O)CSc2nnc3c(n2)[nH]c2ccccc23)cc1	i	i	nt	nt	i	nt
Cc1cccc(NC(=S)NC(=O)CCc2ccccc2)c1C	i	i	75	i	i	i
Cn1c(=NC(=O)c2ccco2)sc2ccccc21	i	i	i	i	i	i
COc1ccc2cc(C(c3nnnn3C(C)(C)C)N3CCc4ccccc4C3)c(=O)[nH]c2c1 (stereo unspecified)	i	nt	i	i	i	98.5
O=C(Nc1nccs1)c1cccc(N2C(=O)C3C4C=CC(C4)C3C2=O)c1 (stereo unspecified)	i	i	i	i	i	51
C[C@H]1COC(=O)[C@H](CC(=O)OC(C)(C)C)C/C=C\C[C@@H](CC(=O)N[C@@H](CO)Cc2ccccc2)C(=O)N1	i	nt	nt	nt	i	nt
CCOC(=O)N1CCN(CC(O)COc2ccc(OC)cc2C(C)(C)C)CC1 (stereo unspecified)	i	i	i	i	i	59
NC(=O)c1ccccc1NC(=O)Nc1cccc(Cl)c1Cl	i	i	i	i	i	65
CCCCNCCCOc1cc(Cl)ccc1Cl	i	i	i	i	i	98
Cc1ccc(C)c(N2N=C(C(=O)N(CC(C)C)c3c(N)n(Cc4ccccc4)c(=O)[nH]c3=O)CCC2=O)c1	i	i	nt	nt	i	nt
CCOc1ccc2nc(C)cc(Nc3cccc([N+](=O)[O-])c3)c2c1	i	i	i	i	i	100
COc1ccccc1C(=O)OCC(=O)Nc1cccc(S(=O)(=O)N2CCCC2)c1	i	nt	nt	nt	i	nt
Cc1oc(-c2cccs2)nc1CN1CCC(CO)(CCOc2ccccc2)CC1	i	i	i	i	i	73
FC(F)(F)c1cccc(Cc2noc(CN3CCCC3)n2)c1	i	i	i	i	i	i
Cc1ccc(NC(=O)COc2ccccc2CNC(C)(C)CC(C)(C)C)cc1	i	61.1	74.1	i	i	100.4
CCc1ccc(OCCOCC(O)CN2CCN(Cc3ccc(Cl)cc3)CC2)cc1 (stereo unspecified)	i	i	i	i	i	96
CCOC(=O)Cc1csc(NS(=O)(=O)c2ccc(Cl)cc2)n1	i	i	i	i	i	50
O=C1C=C(c2ccc3[nH]ccc3c2)C[C@@H](c2ccc(Cl)cc2)C1	i	nt	nt	nt	i	nt
SMILES	CHOP UPR activ	T cruzi repl	CHOP inhibitor	Dynein transport	XBP1 UPR activ	L major viab
CC1CN(CC(=O)NCc2ccc(Cl)cc2)CC(C)O1 (stereo unspecified)	i	i	nt	nt	i	nt
COc1ccc(CCNC(=S)NC(=O)c2cccc([N+](=O)[O-])c2)cc1OC	i	i	nt	nt	i	nt
CCc1nnc(NC(=O)CSc2nc(C3CCCCC3)nc3ccccc23)s1	i	i	i	i	i	i
COc1cccc2c1C(=O)c1c(O)c3c(c(O)c1C2=O)C[C@@](O)(C(=O)CO)C[C@@H]3O[C@H]1C[C@H](N)[C@@H](O)[C@H](C)O1	i	i	nt	nt	i	nt
COc1ccc(NC(=O)Cn2nnc(-c3ccc(CN4CCOCC4)cc3)n2)c(OC)c1	i	i	i	i	i	83
Cc1cc(F)ccc1N1CCC(N2CCN(CCC(C)C)C(CCO)C2)CC1 (stereo unspecified)	i	i	i	i	i	94.9
c1ccc(CCNCCOc2ccccc2)cc1	i	i	nt	nt	i	nt
CSc1ccc(/C=C/C(=O)c2ccc(NC(=O)Cc3ccccc3)cc2)cc1	i	i	i	i	i	91
CCOC(=O)c1c(NC(=S)NC(=O)c2ccc(Cn3cc(Cl)cn3)o2)sc2c1CCC(C)C2 (stereo unspecified)	i	i	76.6	i	i	i

High-throughput results from PubChem BioAssay.
